Test results taken from PubChem BioAssay AID588678 (Southern Research Specialized Biocontainment Screening …, 2011).
Calls of active or inactive are those of the source.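 How the source made its calls: active means inhibition of 30% or more at any tested concentration; inactive means the rest.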

Biological target: M18 aspartyl aminopeptidase (Plasmodium falciparum 3D7)
Assay: inhibition of P. falciparum M18 aspartyl aminopeptidase – biochemical, QFRET fluorogenic substrate, dose response (AID 588678)
Settings: recombinant PFM18AAP, H-Glu-NHMec fluorogenic substrate cleavage
In short: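 Technique: NHMec fluorescence at 370 nm excitation, 460 nm emission; Assay system: recombinant PFM18AAP enzyme; Replication: triplicate; Compound: 10-point twofold compound dilution series; Evaluation: % inhibition and fitted IC50; Incubation: enzyme reaction with compounds, 90 min at room temperature; Medium: Tris-HCl pH 7.5 with CoCl2 and 2% DMSO.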

Row | inhibition (at 100 µM (top of the series)) | IC50 [µM] | Compound | other results
1 | inactive | – | CCC(C)C(=O)Nc1ccccc1O (stereo not drawn) | –
2 | – | 5.4 | Oc1ccc(CCNc2cccc3ccccc23)cc1O | –
3 | inactive | – | Cc1c(O)c(=O)ccn1CCNc1c2ccccc2nc2ccccc12 | –
4 | – | – | O=C(O)CCCNc1c2ccccc2nc2ccccc12 | inhibition (at 50 µM (top of the series)): inactive
5 | inactive | – | Oc1ccc(CNc2c3ccccc3nc3ccccc23)cc1O | –
6 | inactive | – | COc1ccc(CCNc2c3ccccc3nc3ccccc23)cc1OC | –
7 | inactive | – | COc1ccc(CCNc2ccc3ccccc3c2)cc1OC | –
8 | – | 16.9 | O=S1(=O)c2ccccc2-c2cc(-c3nc(-c4ccc(O)c(O)c4)[nH]c3-c3ccccc3)ccc21 | –
9 | inactive | – | COc1ccc(CCN2CCc3ccccc3C2)cc1OC | –
10 | – | 49.1 | O=c1cc(CN2CCN(Cc3ccccc3)CC2)c2ccc(O)c(O)c2o1 | –
11 | – | 51.4 | Nc1cc(C(=O)c2ccccc2)ccc1O | –
12 | – | – | O=C1c2ccc3c4c(ccc(c24)C(=O)N1O)CC3 | inhibition (at 50 µM (top of the series)): inactive
13 | – | 4.85 | CN(CCc1ccc(O)c(O)c1)c1ccnc2ccccc12 | –
14 | inactive | – | NCCNc1c2ccccc2nc2ccccc12 | –
15 | – | 26.6 | Oc1ccc(CCNC2CCN(Cc3ccccc3)CC2)cc1O | –
16 | – | 9.57 | CCOc1cccc(-c2nc(-c3ccc(O)c(O)c3)cs2)c1 | –
17 | – | 27.9 | Oc1ccc(CCCNc2c3ccccc3nc3ccccc23)cc1O | –
18 | inactive | – | COc1ccc(CCNc2cccc3ccccc23)cc1OC | –
19 | – | 11.6 | Oc1ccc(CCNc2ccc3ccccc3c2)cc1O | –
20 | inactive | – | COc1cccc(CCNc2c3ccccc3nc3ccccc23)c1 | –
21 | – | 8.07 | O=C1OCCN1CCc1nc(-c2ccc(O)c(O)c2)cs1 | –

Row | inhibition (at 100 µM (top of the series)) | IC50 [µM] | Compound | other results
22 | – | 17 | Cc1c(-c2ccccc2)[nH]c(-c2ccc(O)c(O)c2)[n+]1O | –
23 | inactive | – | COc1ccc(CNc2c3ccccc3nc3ccccc23)cc1OC | –
24 | inactive | – | COc1ccc(CCNc2c3ccccc3nc3ccccc23)cc1 | –
25 | – | 13.1 | CC(C)(C)C(=O)OCc1nc(-c2ccc(O)c(O)c2)cs1 | –
26 | inactive | – | NCc1cc2c3c(c(=O)oc2c(O)c1O)CCC3 | –
27 | inactive | – | O=c1cc(CO)oc(CN2CCCCC2)c1O | –
28 | – | 8.38 | CN(CCc1ccc(O)c(O)c1)c1ccncc1 | –
29 | inactive | – | COc1ccc(CC(=O)O)cc1OC | –
30 | – | 9.45 | Cc1ccc(-c2nc(-c3ccc(O)c(O)c3)cs2)cc1 | –
31 | inactive | – | COc1ccc(-c2csc(-c3ccccc3OC)n2)cc1OC | –
32 | – | 11.4 | Oc1ccc(CCNc2cncc3ccccc23)cc1O | –
33 | – | 13.9 | Cc1nc(NCCc2ccc(O)c(O)c2)c2c3c(sc2n1)CCC3 | –
34 | inactive | – | COc1ccc(CCN2CCN(C)CC2)cc1OC | –
35 | – | 44.2 | O=c1ccc2cc(O)c(O)cc2o1 | –
36 | inactive | – | COc1ccc(CCC(=O)O)cc1OC | –
37 | inactive | – | Oc1ccc(CCNc2c3ccccc3nc3ccccc23)cc1 | –
38 | inactive | – | COc1ccc(CCN(C)c2ccncc2)cc1OC | –
39 | inactive | – | O=c1ccn(CCNc2c3ccccc3nc3ccccc23)cc1OCc1ccccc1 | –
40 | inactive | – | Cc1c(OCc2ccccc2)c(=O)ccn1CCNc1c2ccccc2nc2ccccc12 | –
41 | inactive | – | COc1ccc(CCN(C)c2c3ccccc3nc3ccccc23)cc1OC | –
42 | – | 22.3 | Oc1ccc(CCN2CCc3ccccc3C2)cc1O | –

Row | inhibition (at 100 µM (top of the series)) | IC50 [µM] | Compound | other results
43 | inactive | – | COc1ccc(-c2csc(-c3ccccc3)n2)cc1OC | –
44 | inactive | – | COc1ccc(CCN(C)CCc2ccccc2)cc1OC | –
45 | – | – | O=C(O)CCCCNc1c2ccccc2nc2ccccc12 | inhibition (at 50 µM (top of the series)): inactive
46 | inactive | – | O=C(c1ccco1)N1CCN(Cc2cc(=O)c(O)co2)CC1 | –
47 | inactive | – | COc1ccc(CCN(C)c2ccnc3ccccc23)cc1OC | –
48 | – | 19.5 | CCC(C)c1ccc(N)c(O)c1 (stereo not drawn) | –
49 | inactive | – | COc1ccc(CCNC2CCN(C)CC2)cc1OC | –
50 | inactive | – | COc1cccc(-c2nc(-c3ccc(OC)c(OC)c3)cs2)c1 | –
51 | inactive | – | COc1ccc(CCCNc2c3ccccc3nc3ccccc23)cc1OC | –
52 | inactive | – | COc1ccc(CCNC2CCN(Cc3ccccc3)CC2)cc1OC | –
53 | – | 10.5 | Oc1ccc(CCNC(c2ccccc2)c2ccccc2)cc1O | –
54 | inactive | – | COc1ccc(-c2nc(-c3ccccc3)c(-c3ccccc3)[nH]2)cc1OC | –
55 | inactive | – | COc1ccc(CCNc2cncc3ccccc23)cc1OC | –
56 | inactive | – | CCC(C)C(=O)Nc1ccccc1N (stereo not drawn) | –
57 | inactive | – | COc1ccc(CCNc2c3c(nc4ccccc24)CCCC3)cc1OC | –
58 | inactive | – | O=C(c1ccco1)N1CCN(Cc2cc(=O)c(O)c[nH]2)CC1 | –
59 | – | 12.6 | Oc1ccc(-c2csc(Cc3cc4ccccc4[nH]3)n2)cc1O | –
60 | inactive | – | COc1ccc(CCNc2ccncc2)cc1OC | –
61 | inactive | – | COc1ccc(CCNc2ccnc3ccccc23)cc1OC | –
62 | – | 10.2 | Oc1ccc(CCNc2c3c(nc4ccccc24)CCCC3)cc1O | –

Row | Compound | inhibition (at 100 µM (top of the series)) | IC50 [µM] | other results
63 | COc1ccc2c(c1)C(=O)C(N)CC2 (stereo not drawn) | – | 74.5 | –
